Screening results (PubChem BioAssay)
This is a sample that favours compounds with a hit; in the whole collection about 4% have one here.
KCNK9 inh: blocks the human KCNK9 two-pore domain potassium channel. Q9NPC2. HEK293 KCNK9, FluxOR thallium flux fluorescence; stronger effect = lower value. B-score at 10 µM. 310,000 compounds, 1.2% hits. AID 488922;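 active = ratio B-score over 3 SD below the library mean, with starting fluorescence within 5 SD of its mean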;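 also: negative B-score means less thallium flux so channel inhibition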
Target sequence (Q9NPC2 whole entry, looked up, the tested form may be a part): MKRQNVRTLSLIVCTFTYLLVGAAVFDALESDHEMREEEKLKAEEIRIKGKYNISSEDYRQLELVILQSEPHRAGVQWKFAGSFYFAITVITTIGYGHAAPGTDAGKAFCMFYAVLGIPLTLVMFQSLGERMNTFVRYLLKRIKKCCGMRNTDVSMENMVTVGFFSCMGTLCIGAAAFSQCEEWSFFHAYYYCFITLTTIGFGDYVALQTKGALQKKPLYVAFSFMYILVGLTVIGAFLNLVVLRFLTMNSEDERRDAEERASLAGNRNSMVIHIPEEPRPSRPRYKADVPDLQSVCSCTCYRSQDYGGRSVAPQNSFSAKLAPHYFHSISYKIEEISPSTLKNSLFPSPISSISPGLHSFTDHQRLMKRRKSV
KCNQ1 inh: blocks the human KCNQ1 potassium channel; 310,000 compounds, 1.3% hits; P51787; B-score at 10 µM; CHO-K1 KCNQ1, FluxOR thallium flux fluorescence; stronger effect = higher value;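 active = compounds whose thallium flux B-score, printed positive for inhibition, exceeds three library SD while starting fluorescence stays within three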;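 also: channel opened by potassium depolarization with thallium stimulus after 20 min compound exposure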
hERG rescue: compounds protecting human hERG from proarrhythmic drug block. Q12809. activation (rescue from dofetilide block), less the hit threshold, % at 10 µM. AID 1511. 310,000 compounds, 0.51% hits. CHO-hERG, FluxOR thallium flux, dofetilide IC70 present;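 active = activation above the mean of controls blocked by dofetilide plus 5 SD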;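 also: thallium influx through hERG after potassium depolarization seen as dye fluorescence rise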
KCNK3 inh: human KCNK3 channel inhibition, primary screen | O14649 | CHO-KCNK3 thallium flux, FluxOR fluorescence; stronger effect = lower value | B-score at 10 µM | 340,000 compounds, 0.84% hits;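 active = B-score under library mean minus 4 SD, starting fluorescence ratio at most library mean plus 5 SD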;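 also: more negative B-score means stronger inhibition of thallium flux through KCNK3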
KCNQ1 pot: potentiates or activates the human KCNQ1 potassium channel; CHO-K1 KCNQ1, thallium flux FluxOR fluorescence; stronger effect = higher value; P51787; B-score at 10 µM; 310,000 compounds, 0.35% hits;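 active = fluorescence ratio B-score, a plate-corrected score, at least three library SD, with initial intensity B-score within 5 SD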
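assay system = KCNQ1-transfected CHO-K1 cells | medium = assay buffer with matched DMSO | probe or stimulus = depolarizing K+/Tl+ stimulus, K2SO4 and Tl2SO4 each 12.5 mM in 5x stock | dosing = single dose | incubation = dye 90 min, compound 20 min, room temperature | detection = kinetic FluxOR fluorescence, 10 s baseline plus 110 s post-stimulus | evaluation = ratio B score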
PHOSPHO1 block: blocks human PHOSPHO1 phosphatase activity; Q8TCT1; recombinant PHOSPHO1, absorbance phosphatase assay; inhibition, % at 13.3 µM; 290,000 compounds, 1.1% hits; AID 1565; in the data active = inhibition above about 60%
Target sequence (Q8TCT1 whole entry, looked up): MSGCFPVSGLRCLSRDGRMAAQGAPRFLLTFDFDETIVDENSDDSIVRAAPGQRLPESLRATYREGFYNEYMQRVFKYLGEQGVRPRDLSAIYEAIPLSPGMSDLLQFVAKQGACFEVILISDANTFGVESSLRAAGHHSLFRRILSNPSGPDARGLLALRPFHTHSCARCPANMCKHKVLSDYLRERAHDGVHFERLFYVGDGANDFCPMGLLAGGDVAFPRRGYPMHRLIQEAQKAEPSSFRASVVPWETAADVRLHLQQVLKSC
Large screens that a line does not name were inactive.

CC(=O)c1c(C(C)=O)c(C)n(-c2cccc([N+](=O)[O-])c2)c1C	none
COc1ccc(NC(=S)NC(=O)c2csnn2)cc1	hERG rescue 16, KCNQ1 pot 24
CCN(CC)S(=O)(=O)c1cc([N+](=O)[O-])ccc1NNC(=O)Nc1ccc(Cl)c(Cl)c1	KCNK9 inh -7.39, KCNQ1 inh 10
Cc1ccn2c(NC(=O)C(C)(C)Oc3ccc(Cl)cc3)c(-c3cccs3)nc2c1	KCNK9 inh -7.4
O=C(CSc1nccc(-c2cccs2)n1)Nc1cccc(Cl)c1	none
C=C(Br)CN1[C@@H](Cc2ccccc2)[C@H](O)[C@@]23C=C[C@@H](C[C@@H]2S1(=O)=O)O3	none (no result: KCNK9 inh, KCNQ1 inh, hERG rescue, KCNQ1 pot, PHOSPHO1 block)
COc1ccc(C2CC(=O)N3CN(c4ccc(C)c(Cl)c4)CSC3=C2C#N)cc1OC (stereo unspecified)	PHOSPHO1 block 81
COc1ccc(/C=C2\SC(=S)N(NS(=O)(=O)c3ccc(C)cc3)C2=O)c(OC)c1	none
CCc1cc2cc(C)cc(C)c2nc1SCC(=O)NNC(=O)c1ccco1	none
CCCN(CCC)S(=O)(=O)c1ccc2c(c1)CCCN2C(C)=O	none
COC(=O)c1ccc(COc2ccccc2/C=C(\C#N)C(=O)Nc2ccc(C)cc2C)cc1	KCNK9 inh -7.1
Cc1cccc(S(=O)(=O)c2c(C)cc(C)[nH]c2=O)c1	none (no result: PHOSPHO1 block)
COC(=O)c1cc(NC(=O)Cc2cccs2)cc(C(=O)OC)c1	none
CC(C)COP(=O)(c1ccc(N(C)C)cc1)C(O)c1ccc(N(C)C)cc1 (stereo unspecified)	none
Cc1ccc(-c2nnc(SCC(=O)CC(=O)Nc3ccccc3)n2C)cc1	none
Clc1ccc(C(c2ccccc2Cl)C(Cl)Cl)cc1 (stereo unspecified)	KCNK3 inh -8.9 (no result: KCNK9 inh, KCNQ1 inh, hERG rescue, KCNQ1 pot, PHOSPHO1 block)
CC(C)OC(=O)CC(=O)CSc1nc2c(c(-c3cccs3)c1C#N)CCC2	none
O=C(O)CCN1C(=O)/C(=C/c2cn(-c3ccccc3)nc2-c2cccs2)SC1=S	PHOSPHO1 block 78 (no result: KCNK9 inh, KCNQ1 inh, hERG rescue, KCNQ1 pot)
CCN(CC(=O)NCCc1ccc(S(N)(=O)=O)cc1)Cc1nc2ccccc2c(=O)[nH]1	hERG rescue 4.8
O=C(O)c1ccc(NCc2ccc3c(c2)OCO3)cc1	none
Cc1c(Cl)c(-c2n[nH]c(=S)n2Cc2ccco2)nn1C	PHOSPHO1 block 80
CC(C)CNC(=S)NC(=O)c1ccc(Cl)cc1Cl	KCNQ1 pot 10
CCOc1ccc(S(=O)(=O)N2CCCCC2)cc1NC(=O)C1=COCCO1	none (no result: PHOSPHO1 block)
Oc1c(Br)cc(Cl)cc1C=Nc1ccccc1Br	hERG rescue 11, KCNQ1 pot 8
O=C(CN1CCN(C(=O)c2ccccc2)CC1)NC(=O)NCCC1=CCCCC1	none (no result: KCNK9 inh, KCNQ1 inh, hERG rescue, KCNQ1 pot, PHOSPHO1 block)
COc1ccc(CC(=O)NNC(=S)NC(=O)c2cccnc2)cc1	PHOSPHO1 block 85.0
Cc1cc(Nc2ccccc2)nn1C(=O)c1ccc(Cl)cc1	KCNK9 inh -7.7
COc1ccccc1NC(=S)NNC(=O)c1cc(C)nn1C	PHOSPHO1 block 67.3
N=c1c[n+](-c2ccc(Cl)cc2)[n-]o1	PHOSPHO1 block 93
CCOc1ccccc1N1CCN(C2=C(NS(=O)(=O)c3cccs3)C(=O)c3ccccc3C2=O)CC1	KCNK9 inh -6.62
CCCN(CCC)C(=O)CSc1nc2ccsc2c(=O)n1NC(=O)c1ccccc1	none
O=C(Nc1nnc(C2=COCCO2)o1)c1cccc(Br)c1	PHOSPHO1 block 61.0
CCCC(c1nnnn1Cc1ccc(OC)cc1)N1CCC(C(N)=O)CC1 (stereo unspecified)	none
Cc1cc(C)c2c(c1)NC(C(=O)O)C1CC=CC21 (stereo unspecified)	none
Cc1cccc(NS(=O)(=O)c2nnc(NC(=O)c3ccc(Cl)cc3)s2)c1	none
Cc1ccc2c(c1)-c1ncc(C(=O)c3cc(Br)ccc3O)cc1CO2	KCNK9 inh -8.89, KCNQ1 inh 8 (no result: KCNK3 inh)
CCn1ncc(Cl)c1C(=O)NC(=S)Nc1c(C)cc(C)cc1[N+](=O)[O-]	hERG rescue 5.8
CC(NC(=O)COC(=O)Cc1ccsc1)C1CC2CCC1C2 (stereo unspecified)	none
Cc1ccc(S(=O)(=O)N2CCN(C(=O)c3cc(S(=O)(=O)N(C)C)ccc3N3CCCC3)CC2)cc1	none (no result: PHOSPHO1 block)
O=C(CN(c1ccccc1)S(=O)(=O)c1ccccc1)NCCSCc1ccco1	PHOSPHO1 block 72
Cc1cc(C(=O)CSc2nnc(-c3cccnc3)n2-c2ccccc2)c(C)n1CC1CCCO1 (stereo unspecified)	PHOSPHO1 block 74.2
COc1ccccc1NC(=O)Cc1nnc(SCC(=O)Nc2ccc(F)cc2F)n1C	none
COCCOC(=O)C1=C(C)N=C2SCCC(=O)N2C1c1cccs1 (stereo unspecified)	hERG rescue 6.3
CSc1nc2cc(Oc3cccc(Cl)c3Cl)c(Cl)cc2[nH]1	KCNQ1 inh 14, KCNK3 inh -11
CCCCCSc1nnc(-c2cc(Br)ccc2N)c(=O)[nH]1	PHOSPHO1 block 95
COc1cc(NC(=O)COc2cc(O)c3c(c2)OC(C)(C)CC3=O)cc(OC)c1OC	KCNQ1 inh 9
COC(=O)c1ccc(C2C(C(=O)OC(C)C)=C(C)N=C3SCCC(=O)N32)cc1 (stereo unspecified)	none (no result: KCNK9 inh, KCNQ1 inh, hERG rescue, KCNK3 inh, KCNQ1 pot)
COc1cccc(N2CCN(C3CCCC(C)C3)CC2)c1 (stereo unspecified)	none
Clc1cccc(-c2ccc(CNCCCN3CCOCC3)o2)c1	none
Cc1cc2c(cc(C(=O)OC(C(=O)NCc3ccco3)C(C)C)n2C)o1 (stereo unspecified)	PHOSPHO1 block 66.0
Cc1ccc(C(=O)Nc2c(-c3cccs3)nc3cc(C)ccn23)cc1	none
COC(=O)[C@@H](NC(=O)/C=C/c1ccc(OC)cc1)C(C)C	none
COc1ccc(CCNC(=O)C2CCN(C(=O)c3ccccc3)CC2)cc1	none (no result: KCNK3 inh)
O=C(OCC(=O)N1CCCC1=O)c1cccc(S(=O)(=O)N2CCOCC2)c1	none
O=c1c2c3c(sc2ncn1/N=C/c1ccc([N+](=O)[O-])o1)CCCC3	none
CCN1CC(c2ccccc2)C(c2ccc(Cl)cc2)=N1 (stereo unspecified)	KCNK9 inh -7
Cc1ccc(NC(=O)Nc2ccc3c(c2)CCC3)cc1	none
Nn1cc(-c2ccccc2)nc1SCC(=O)NC1CCS(=O)(=O)C1 (stereo unspecified)	PHOSPHO1 block 88
CCc1nnc(NC(=O)c2sc3nc4cc(C)ccc4cc3c2N)s1	PHOSPHO1 block 99
O=C(Nc1ccnn1C1CCN(C(=O)Cc2cccc(Cl)c2)CC1)C1CC1	none
Cc1ccc(OCc2nnc(SCc3nc4ccccc4[nH]3)n2Cc2ccco2)cc1	PHOSPHO1 block 84
Cc1cc(C)nc(Oc2ccc([N+](=O)[O-])cc2)n1	none
CC(C)Oc1cccc(C(=O)NC(=S)N2CCN(c3ccc(C(F)(F)F)cc3[N+](=O)[O-])CC2)c1	KCNQ1 pot 37
Cc1cccc(C(=O)NNC(=S)NC(=O)c2ccccc2)c1	KCNQ1 pot 23 (no result: PHOSPHO1 block)
CCOc1ccc2[nH]c(=O)c(CN(Cc3ccccc3)C(=O)N3CCCC3)cc2c1	PHOSPHO1 block 74
O=C1CC(c2ccco2)CC(O)=C1C=Nc1cc(Cl)ccc1O (stereo unspecified)	KCNQ1 inh 6
COc1ccccc1-c1cc(C(=O)N/N=C/c2ccc(C)s2)c2ccccc2n1	none
Clc1ccc(OCCSCc2nc3ccccc3[nH]2)cc1	PHOSPHO1 block 69
